Reference: ChEMBL document CHEMBL1124366, “Synthesis and biological properties of N63-carboxamides of teicoplanin antibiotics. Structure-activity relationships” (J Med Chem, 1989)
Converted amounts (≈) assume the structure as drawn.

Assays:
Assay type in all cases: functional
Pseudomonas aeruginosa = assay: In vitro minimum inhibitory concentration against Pseudomonas aeruginosa ATCC 10145
Escherichia coli = assay: In vitro minimum inhibitory concentration against Escherichia coli SKF 12140
Streptococcus pneumoniae = assay: In vitro minimum inhibitory concentration against Streptococcus pneumoniae UC41
Staphylococcus aureus = assay: In vitro minimum inhibitory concentration against Staphylococcus aureus Tour
[1] = test system: Staphylococcus epidermidis; assay: In vitro minimum inhibitory concentration against Staphylococcus epidermis ATCC 12228
Proteus vulgaris = assay: In vitro minimum inhibitory concentration against Proteus vulgaris X 19 ATCC 881
Streptococcus pyogenes [2] = assay: Subcutaneously administration into mice infected with Streptococcus pyogenes C 203; conditions: sc
How it was run: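 Mice (five per treatment group, five groups) infected intraperitoneally with about 10⁵ cells of Strep. pyogenes C 203, about 100× the LD50. ED50 (mg/kg) was calculated from the percentage of mice surviving at each dose on day 7.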

Streptococcus pyogenes [3] = assay: In vitro minimum inhibitory concentration against Streptococcus pyogenes C 203
Enterococcus faecalis = assay: In vitro minimum inhibitory concentration against Streptococcus faecalis ATCC 7080
[4] = test system: Staphylococcus haemolyticus; assay: In vitro minimum inhibitory concentration against Staphylococcus hemolyticus 602 cell line; conditions: strain 602

SMILES	MIC (Pseudomonas aeruginosa) [µg/mL]	MIC (Escherichia coli) [µg/mL]	MIC (Streptococcus pneumoniae) [µg/mL]	MIC (Staphylococcus aureus) [µg/mL]	MIC [1] [µg/mL]	MIC (Proteus vulgaris) [µg/mL]	ED50 (Streptococcus pyogenes [2]) [mg/kg]	MIC (Streptococcus pyogenes [3]) [µg/mL]	MIC (Enterococcus faecalis) [µg/mL]	MIC [4] [µg/mL]
CCNCCNC(=O)[C@H]1NC(=O)[C@H]2NC(=O)[C@H](NC(=O)[C@@H]3NC(=O)[C@H]4NC(=O)[C@@H](Cc5ccc(c(Cl)c5)Oc5cc3cc(c5O)Oc3ccc(cc3Cl)[C@H]2O)NC(=O)[C@H](N)c2ccc(O)c(c2)Oc2cc(O)cc4c2)c2ccc(O)c(c2)-c2c(O)cc(O)cc21	32 (≈ 25.2 µM)	8 (≈ 6.3 µM)	0.12 (≈ 0.0946 µM)	0.06 (≈ 0.0473 µM)	0.06 (≈ 0.0473 µM)	64 (≈ 50.4 µM)	1.25	0.06 (≈ 0.0473 µM)	0.12 (≈ 0.0946 µM)	0.12 (≈ 0.0946 µM)
CN(C)CCNC(=O)[C@H]1NC(=O)[C@H]2NC(=O)[C@H](NC(=O)[C@@H]3NC(=O)[C@H]4NC(=O)[C@@H](Cc5ccc(c(Cl)c5)Oc5cc3cc(c5O)Oc3ccc(cc3Cl)[C@H]2O)NC(=O)[C@H](N)c2ccc(O)c(c2)Oc2cc(O)cc4c2)c2ccc(O)c(c2)-c2c(O)cc(O)cc21	16 (≈ 12.6 µM)	4 (≈ 3.15 µM)	0.12 (≈ 0.0946 µM)	0.06 (≈ 0.0473 µM)	0.06 (≈ 0.0473 µM)	32 (≈ 25.2 µM)	1.25	0.06 (≈ 0.0473 µM)	0.12 (≈ 0.0946 µM)	0.06 (≈ 0.0473 µM)
CN(C)CCCCNC(=O)[C@H]1NC(=O)[C@H]2NC(=O)[C@H](NC(=O)[C@@H]3NC(=O)[C@H]4NC(=O)[C@@H](Cc5ccc(c(Cl)c5)Oc5cc3cc(c5O)Oc3ccc(cc3Cl)[C@H]2O)NC(=O)[C@H](N)c2ccc(O)c(c2)Oc2cc(O)cc4c2)c2ccc(O)c(c2)-c2c(O)cc(O)cc21	32 (≈ 24.7 µM)	8 (≈ 6.17 µM)	0.12 (≈ 0.0925 µM)	0.06 (≈ 0.0463 µM)	0.06 (≈ 0.0463 µM)	32 (≈ 24.7 µM)	0.54	0.06 (≈ 0.0463 µM)	0.12 (≈ 0.0925 µM)	0.12 (≈ 0.0925 µM)
NCCNC(=O)[C@H]1NC(=O)[C@H]2NC(=O)[C@H](NC(=O)[C@@H]3NC(=O)[C@H]4NC(=O)[C@@H](Cc5ccc(c(Cl)c5)Oc5cc3cc(c5O)Oc3ccc(cc3Cl)[C@H]2O)NC(=O)[C@H](N)c2ccc(O)c(c2)Oc2cc(O)cc4c2)c2ccc(O)c(c2)-c2c(O)cc(O)cc21	16 (≈ 12.9 µM)	4 (≈ 3.22 µM)	0.12 (≈ 0.0967 µM)	0.06 (≈ 0.0483 µM)	0.03 (≈ 0.0242 µM)	16 (≈ 12.9 µM)	1.25	0.06 (≈ 0.0483 µM)	0.12 (≈ 0.0967 µM)	0.12 (≈ 0.0967 µM)
NCCCCNC(=O)[C@H]1NC(=O)[C@H]2NC(=O)[C@H](NC(=O)[C@@H]3NC(=O)[C@H]4NC(=O)[C@@H](Cc5ccc(c(Cl)c5)Oc5cc3cc(c5O)Oc3ccc(cc3Cl)[C@H]2O)NC(=O)[C@H](N)c2ccc(O)c(c2)Oc2cc(O)cc4c2)c2ccc(O)c(c2)-c2c(O)cc(O)cc21	32 (≈ 25.2 µM)	8 (≈ 6.3 µM)	0.12 (≈ 0.0946 µM)	0.06 (≈ 0.0473 µM)	0.06 (≈ 0.0473 µM)	32 (≈ 25.2 µM)	0.54	0.06 (≈ 0.0473 µM)	0.12 (≈ 0.0946 µM)	0.12 (≈ 0.0946 µM)
CNCCCN(C)C(=O)[C@H]1NC(=O)[C@H]2NC(=O)[C@H](NC(=O)[C@@H]3NC(=O)[C@H]4NC(=O)[C@@H](Cc5ccc(c(Cl)c5)Oc5cc3cc(c5O)Oc3ccc(cc3Cl)[C@H]2O)NC(=O)[C@H](N)c2ccc(O)c(c2)Oc2cc(O)cc4c2)c2ccc(O)c(c2)-c2c(O)cc(O)cc21	16 (≈ 12.5 µM)	2 (≈ 1.56 µM)	0.12 (≈ 0.0935 µM)	0.06 (≈ 0.0468 µM)	0.06 (≈ 0.0468 µM)	32 (≈ 24.9 µM)	0.95	0.06 (≈ 0.0468 µM)	0.12 (≈ 0.0935 µM)	0.06 (≈ 0.0468 µM)
N[C@H]1C(=O)N[C@@H]2Cc3ccc(c(Cl)c3)Oc3cc4cc(c3O)Oc3ccc(cc3Cl)[C@@H](O)[C@@H]3NC(=O)[C@H](NC(=O)[C@@H]4NC(=O)[C@@H](NC2=O)c2cc(O)cc(c2)Oc2cc1ccc2O)c1ccc(O)c(c1)-c1c(O)cc(O)cc1[C@@H](C(=O)NCCCCCC(=O)N[C@@H]1[C@@H](O)[C@@H](O)[C@@H](CO)O[C@H]1O)NC3=O	> 128	64 (≈ 43.4 µM)	0.25 (≈ 0.17 µM)	0.12 (≈ 0.0815 µM)	0.06 (≈ 0.0407 µM)	> 128	2.9	0.12 (≈ 0.0815 µM)	0.25 (≈ 0.17 µM)	–
CCN(CC)CCCNC(=O)[C@H]1NC(=O)[C@H]2NC(=O)[C@H](NC(=O)[C@@H]3NC(=O)[C@H]4NC(=O)[C@@H](Cc5ccc(c(Cl)c5)Oc5cc3cc(c5O)Oc3ccc(cc3Cl)[C@H]2O)NC(=O)[C@H](N)c2ccc(O)c(c2)Oc2cc(O)cc4c2)c2ccc(O)c(c2)-c2c(O)cc(O)cc21	32 (≈ 24.4 µM)	8 (≈ 6.1 µM)	0.12 (≈ 0.0915 µM)	0.12 (≈ 0.0915 µM)	0.03 (≈ 0.0229 µM)	32 (≈ 24.4 µM)	0.18	0.06 (≈ 0.0458 µM)	0.12 (≈ 0.0915 µM)	–
